{"source": "ChEMBL document CHEMBL4400525", "about": "“Toward a treatment of diabesity: In vitro and in vivo evaluation of uncharged bromophenol derivatives as a new series of PTP1B inhibitors” (Eur J Med Chem, 2019)", "key": {"[1]": {"target": "Tyrosine-protein phosphatase non-receptor type 1 (Homo sapiens, UniProt P18031, A27S)", "sequence (P18031 whole entry A27S)": "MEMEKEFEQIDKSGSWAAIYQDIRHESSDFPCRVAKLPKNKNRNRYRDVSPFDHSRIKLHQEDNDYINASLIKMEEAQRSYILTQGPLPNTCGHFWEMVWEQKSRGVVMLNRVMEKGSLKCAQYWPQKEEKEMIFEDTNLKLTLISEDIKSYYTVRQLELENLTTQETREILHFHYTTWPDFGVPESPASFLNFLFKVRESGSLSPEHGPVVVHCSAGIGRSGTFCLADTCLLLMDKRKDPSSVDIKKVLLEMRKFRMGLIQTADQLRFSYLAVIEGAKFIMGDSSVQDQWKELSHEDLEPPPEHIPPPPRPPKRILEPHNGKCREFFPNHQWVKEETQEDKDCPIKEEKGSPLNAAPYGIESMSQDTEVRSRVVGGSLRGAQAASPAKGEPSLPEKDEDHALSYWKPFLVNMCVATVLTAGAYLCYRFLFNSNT", "experiment": "Inhibition of PTP1B A27S mutant (unknown origin)"}, "[2]": {"target": "Receptor-type tyrosine-protein phosphatase F (Homo sapiens, UniProt P10586)", "sequence (P10586 whole entry)": "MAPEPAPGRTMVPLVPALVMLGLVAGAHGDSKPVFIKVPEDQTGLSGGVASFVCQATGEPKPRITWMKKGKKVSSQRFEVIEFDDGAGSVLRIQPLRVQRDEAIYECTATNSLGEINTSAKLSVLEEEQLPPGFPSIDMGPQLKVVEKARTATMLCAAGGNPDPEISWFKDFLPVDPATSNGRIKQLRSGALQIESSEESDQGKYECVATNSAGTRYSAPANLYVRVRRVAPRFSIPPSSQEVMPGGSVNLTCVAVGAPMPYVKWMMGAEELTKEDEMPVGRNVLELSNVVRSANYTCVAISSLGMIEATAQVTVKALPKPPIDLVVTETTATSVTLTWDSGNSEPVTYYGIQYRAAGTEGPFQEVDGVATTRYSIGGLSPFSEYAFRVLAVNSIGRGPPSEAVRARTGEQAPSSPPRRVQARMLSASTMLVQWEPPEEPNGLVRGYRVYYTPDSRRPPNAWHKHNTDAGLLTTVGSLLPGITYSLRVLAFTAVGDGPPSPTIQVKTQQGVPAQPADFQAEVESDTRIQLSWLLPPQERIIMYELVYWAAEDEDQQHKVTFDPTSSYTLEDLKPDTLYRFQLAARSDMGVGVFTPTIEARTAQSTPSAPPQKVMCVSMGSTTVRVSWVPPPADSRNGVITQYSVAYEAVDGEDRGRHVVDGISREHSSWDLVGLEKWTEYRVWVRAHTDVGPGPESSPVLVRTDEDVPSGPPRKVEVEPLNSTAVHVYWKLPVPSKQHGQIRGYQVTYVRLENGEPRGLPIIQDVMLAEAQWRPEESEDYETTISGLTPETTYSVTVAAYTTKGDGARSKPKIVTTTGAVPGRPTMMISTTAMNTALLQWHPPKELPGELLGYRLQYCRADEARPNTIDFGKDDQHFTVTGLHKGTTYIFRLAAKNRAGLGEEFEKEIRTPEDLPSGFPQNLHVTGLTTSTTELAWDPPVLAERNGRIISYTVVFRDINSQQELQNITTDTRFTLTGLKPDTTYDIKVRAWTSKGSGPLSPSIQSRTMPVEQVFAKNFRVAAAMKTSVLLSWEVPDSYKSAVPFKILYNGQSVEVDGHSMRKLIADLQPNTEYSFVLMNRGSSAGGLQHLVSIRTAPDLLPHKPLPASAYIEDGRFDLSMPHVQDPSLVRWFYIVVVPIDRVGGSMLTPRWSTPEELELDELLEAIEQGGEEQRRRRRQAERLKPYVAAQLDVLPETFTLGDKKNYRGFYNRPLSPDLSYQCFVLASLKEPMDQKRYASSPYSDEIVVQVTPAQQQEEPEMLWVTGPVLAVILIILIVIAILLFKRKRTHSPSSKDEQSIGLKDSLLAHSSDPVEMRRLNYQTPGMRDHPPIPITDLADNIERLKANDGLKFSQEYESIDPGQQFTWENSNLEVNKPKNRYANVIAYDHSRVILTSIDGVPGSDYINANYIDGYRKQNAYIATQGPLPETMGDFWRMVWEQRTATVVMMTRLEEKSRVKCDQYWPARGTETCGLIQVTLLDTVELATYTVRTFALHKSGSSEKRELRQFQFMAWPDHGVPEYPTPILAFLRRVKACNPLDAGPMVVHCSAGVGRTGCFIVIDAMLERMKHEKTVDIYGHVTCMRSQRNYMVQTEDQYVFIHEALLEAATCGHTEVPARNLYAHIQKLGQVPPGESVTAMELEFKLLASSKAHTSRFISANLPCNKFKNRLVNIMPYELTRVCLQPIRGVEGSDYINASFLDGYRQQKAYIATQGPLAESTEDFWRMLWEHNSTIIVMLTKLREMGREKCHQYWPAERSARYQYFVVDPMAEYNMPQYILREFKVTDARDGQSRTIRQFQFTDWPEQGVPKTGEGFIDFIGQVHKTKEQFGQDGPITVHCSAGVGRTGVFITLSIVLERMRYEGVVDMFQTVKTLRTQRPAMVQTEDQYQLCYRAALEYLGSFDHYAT", "experiment": "Inhibition of LAR (unknown origin)"}, "Homo sapiens [3]": {"organism": "Homo sapiens", "experiment": "Selectivity ratio of IC50 for SHP1 (unknown origin) to IC50 for GST-fused PTP1B catalytic domain (1 to 321 residues) (unknown origin) expressed in Escherichia coli"}, "Homo sapiens [4]": {"organism": "Homo sapiens", "experiment": "Selectivity ratio of IC50 for SHP2 (unknown origin) to IC50 for GST-fused PTP1B catalytic domain (1 to 321 residues) (unknown origin) expressed in Escherichia coli"}, "Homo sapiens [5]": {"organism": "Homo sapiens", "experiment": "Selectivity ratio of IC50 for LAR (unknown origin) to IC50 for GST-fused PTP1B catalytic domain (1 to 321 residues) (unknown origin) expressed in Escherichia coli"}, "[6]": {"target": "T1, Tyrosine-protein phosphatase non-receptor type 1 (Homo sapiens) (UniProt P18031)", "T1 sequence (whole entry)": "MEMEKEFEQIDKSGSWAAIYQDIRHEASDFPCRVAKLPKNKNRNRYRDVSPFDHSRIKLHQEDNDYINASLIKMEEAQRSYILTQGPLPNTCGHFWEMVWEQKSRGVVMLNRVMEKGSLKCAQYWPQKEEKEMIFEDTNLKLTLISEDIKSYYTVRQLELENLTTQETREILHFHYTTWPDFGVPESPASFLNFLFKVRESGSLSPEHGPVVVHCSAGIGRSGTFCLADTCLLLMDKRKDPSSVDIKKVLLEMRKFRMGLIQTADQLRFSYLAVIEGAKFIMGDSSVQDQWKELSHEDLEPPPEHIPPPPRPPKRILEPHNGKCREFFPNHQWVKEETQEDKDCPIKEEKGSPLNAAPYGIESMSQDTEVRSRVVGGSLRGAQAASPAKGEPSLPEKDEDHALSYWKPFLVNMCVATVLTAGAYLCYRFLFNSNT", "experiment": "Binding affinity to human PTP1B (1 to 321 residues) at 50 uM by surface plasmon resonance analysis", "summary_of_the_method": "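Recombinant PTP1B was immobilized on an SPR sensor chip. Sensorgrams were recorded for the ligand injected at 50 µM.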"}, "Mus musculus [7]": {"test_system": "Mus musculus", "experiment": "Antiobesity activity in BKS db mouse assessed as decrease in food intake at 100 mg/kg, po administered once daily for 5 weeks", "format": "functional, organism-based", "summary_of_the_method": "(§1)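 Diabetic BKS db mice, n = 8 per group, were given 100 mg/kg/day orally for five weeks. Vehicle- and metformin-treated db mice and vehicle-treated BKS mice served as controls. Food intake, water intake and body weight were followed weekly, and abdominal fat pads were weighed at the end. Values are mean ± SEM.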"}, "Mus musculus [8]": {"test_system": "Mus musculus", "experiment": "Antiobesity activity in BKS db mouse assessed as decrease in water intake at 100 mg/kg, po administered once daily for 5 weeks", "format": "functional, organism-based", "summary_of_the_method": "as §1"}, "Mus musculus [9]": {"test_system": "Mus musculus", "experiment": "Antiobesity activity in BKS db mouse assessed as decrease in abdominal fat weight at 100 mg/kg, po administered once daily for 5 weeks", "format": "functional, organism-based", "summary_of_the_method": "as §1"}, "Mus musculus [10]": {"test_system": "Mus musculus", "experiment": "Antidiabetic activity in BKS db mouse assessed as blood glucose level at 100 mg/kg, po administered once daily for 5 weeks measured post last dose by glucometry (reference value: 28 mM)", "format": "functional"}, "Mus musculus [11]": {"test_system": "Mus musculus", "experiment": "Antidiabetic activity in BKS db mouse assessed as reduction in fasting blood glucose level at 100 mg/kg, po administered once daily for 3 weeks prior to 16 hrs fasting followed by glucose challenge and measured after 120 mins by OGTT", "format": "functional, organism-based", "summary_of_the_method": "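After treatment at 100 mg/kg/day p.o., the db mice (n = 8) received an oral glucose load of 2 g/kg. Blood glucose was read 120 min after the load. Values are mean ± SEM.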"}, "Mus musculus [12]": {"test_system": "Mus musculus", "experiment": "Antidiabetic activity in BKS db mouse assessed as improvement in insulin sensitivity at 100 mg/kg, po administered once daily for 2 weeks followed by insulin challenge and measured up to 120 mins by ITT", "format": "functional, organism-based", "summary_of_the_method": "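In week 2 of treatment at 100 mg/kg/day p.o., an insulin tolerance test was run in db mice (n = 8) with 0.75 U/kg insulin. Blood glucose was followed over time and the area under the curve was calculated. Values are mean ± SEM.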"}, "Mus musculus [13]": {"test_system": "Mus musculus", "experiment": "In vivo inhibition of PTP1B in BKS db mouse assessed as increase in AKT phosphorylation at 100 mg/kg, po administered once daily for 5 weeks measured post last dose by Western blot analysis", "format": "functional, organism-based", "summary_of_the_method": "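After five weeks of oral dosing, muscle tissue was taken from the BKS db mice. Phosphorylated and total Akt were measured by immunoblotting, n = 3, mean ± SEM.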"}, "[14]": {"experiment": "Acute toxicity in Kunming mouse assessed as effect on water intake at 500 to 2000 mg/kg, po administered as single dose measured for 1 week", "format": "organism-based", "conditions": "in vivo, 168 h"}, "[15]": {"experiment": "Sub-acute toxicity in Kunming mouse assessed as effect on food intake at 1000 mg/kg, po administered once daily for 14 days measured during compound dosing", "format": "organism-based", "conditions": "in vivo, 336 h", "summary_of_the_method": "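Mice were dosed orally with 1000 mg/kg body wt per day for 14 days alongside a vehicle-dosed group. Water intake, food intake and body weight were tracked over the dosing period and reported as mean ± SEM, n = 10.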"}, "[16]": {"experiment": "Acute toxicity in Kunming mouse assessed as mortality at 500 to 2000 mg/kg, po administered as single dose measured for 1 week", "format": "organism-based", "conditions": "in vivo, 168 h"}, "[17]": {"experiment": "Sub-acute toxicity in Kunming mouse assessed as mortality at 1000 mg/kg, po administered once daily for 14 days measured during compound dosing", "format": "organism-based", "conditions": "in vivo, 336 h"}, "[18]": {"experiment": "Sub-acute toxicity in Kunming mouse assessed as structural changes in liver at 1000 mg/kg, po administered once daily for 14 days measured 24 hrs post last dose by gomori staining based histological analysis", "format": "organism-based", "conditions": "in vivo", "summary_of_the_method": "(§2)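 After 14 days of oral dosing at 1000 mg/kg body wt per day, with vehicle-treated controls, liver, heart, kidney and lung sections were Gomori-stained. Sections were examined for histological structure and cell size.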"}, "[19]": {"experiment": "Sub-acute toxicity in Kunming mouse assessed as effect on kidney size at 1000 mg/kg, po administered once daily for 14 days measured 24 hrs post last dose by gomori staining based histological analysis", "format": "organism-based", "conditions": "in vivo", "summary_of_the_method": "as §2"}, "[20]": {"experiment": "Cmax in specific pathogen free Sprague-Dawley rat at 2 mg/kg, iv measured after 5 mins by LC-MS/MS analysis", "format": "ADME, organism-based", "design": "dose 2 mg/kg, route intravenous", "conditions": "in vivo"}, "[21]": {"experiment": "Half life in specific pathogen free Sprague-Dawley rat at 2 mg/kg, iv or 10 mg/kg, po by LC-MS/MS analysis", "format": "ADME, organism-based", "conditions": "in vivo"}, "[22]": {"experiment": "Tmax in specific pathogen free Sprague-Dawley rat at 10 mg/kg, po by LC-MS/MS analysis", "format": "ADME, organism-based", "conditions": "in vivo"}, "Mus musculus [23]": {"test_system": "Mus musculus", "experiment": "Antidiabetic activity in BKS db mouse assessed as reduction in blood glucose level at 100 mg/kg, po administered once daily for 5 weeks measured up to three weeks during compound dosing by glucometry"}}, "note": "The source made the active and inactive calls. The rule behind the calls is not given here.", "data": [{"smiles": "CCOc1ccc(Oc2ccc(-c3cnc(-c4cc(O)c(O)c(Br)c4Br)o3)cc2)cc1", "values": [{"measurement": "IC50", "setting": "[1]", "value": 1780, "unit": "nM"}, {"measurement": "IC50", "setting": "[2]", "value": "> 36800", "unit": "nM"}, {"measurement": "Ratio IC50", "setting": "Homo sapiens [3]", "value": "20 to 200"}, {"measurement": "Ratio IC50", "setting": "Homo sapiens [4]", "value": "20 to 200"}, {"measurement": "Ratio IC50", "setting": "Homo sapiens [5]", "value": "20 to 200"}, {"measurement": "Activity", "setting": "[6]", "value": "Active"}, {"measurement": "Activity", "setting": "Mus musculus [7]", "value": "Active"}, {"measurement": "Activity", "setting": "Mus musculus [8]", "value": "inactive"}, {"measurement": "Activity", "setting": "Mus musculus [9]", "value": "Active"}, {"measurement": "Activity", "setting": "Mus musculus [10]", "value": 18, "unit": "mM"}, {"measurement": "Activity", "setting": "Mus musculus [11]", "value": "Active"}, {"measurement": "Activity", "setting": "Mus musculus [12]", "value": "Active"}, {"measurement": "inhibition", "setting": "Mus musculus [13]", "value": "Active"}, {"measurement": "Activity", "setting": "[14]", "value": "Non-Toxic"}, {"measurement": "Activity", "setting": "[15]", "value": "Toxic"}, {"measurement": "Activity", "setting": "[16]", "value": "Non-Toxic"}, {"measurement": "Activity", "setting": "[17]", "value": "Non-Toxic"}, {"measurement": "Activity", "setting": "[18]", "value": "Non-Toxic"}, {"measurement": "Activity", "setting": "[19]", "value": "Non-Toxic"}, {"measurement": "Cmax", "setting": "[20]", "value": 3.35, "unit": "µM"}, {"measurement": "half-life", "setting": "[21]", "value": 24, "unit": "min"}, {"measurement": "Tmax", "setting": "[22]", "value": 30, "unit": "min"}, {"measurement": "Activity", "setting": "Mus musculus [23]", "value": "inactive"}]}]}
